Drawing on ChEMBL document CHEMBL1149502, “Conjugated indole-imidazole derivatives displaying cytotoxicity against multidrug resistant cancer cell lines” (Bioorg Med Chem Lett, 2006), this text covers IC50 for 13 compounds.

What all share (type): functional, cell-based
For experiment [1], the system named is HL-60. The experiment is described as follows: Cytotoxicity against human HL60/TX1000 cell line by MTS assay. In outline:
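HL-60/TX1000 is a subline isolated in vitro by subculturing HL-60 in rising Taxol concentrations. It overexpresses MDR1 mRNA and P-glycoprotein (Western blot, anti-P-gp immunofluorescence). Cells were grown in RPMI1640 with 10% FC, penicillin, streptomycin and L-glutamine, split every third day and set at 2· 10⁵ cells/mL the day before. Compound was a 1 mM DMSO stock diluted into medium, read by MTS.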
In general terms: Formazan colour is commonly taken as a measure of viable cells.

Experiment [2] has as its system MDA-MB-435. Description: Cytotoxicity against human MDA435 cell line by MTS assay. The method in brief: (§1)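 Cells kept in RPMI1640 with 10% FC, 100 U/mL penicillin, streptomycin and […] L-glutamine. Split every third day and diluted to 2· 10⁵ cells/mL one day before testing, so exponentially growing cultures were used. Compound stock was 1 mM in DMSO, diluted straight into the medium to final concentrations. Viability was read by MTS.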

Experiment [3] deals with MES-SA. The experiment is described as follows: Cytotoxicity against human MES-SA cell line by MTS assay. The method in brief: as §1
Experiment [4] relates to MES-SA/Dx5. The experiment is described as follows: Cytotoxicity against human MES-SA/DX5 cell line by MTS assay. In outline:
as §1

Experiment [5] relates to HL-60. The experiment is described as follows: Cytotoxicity against human HL60 cell line by MTS assay. The method in brief: as §1
Experiment [6] deals with P388. Description: Cytotoxicity against murine P388 cell line by MTS assay. Particulars: Mus musculus. The method in brief:
as §1

For experiment [7], the system named is DU-145. Description: Cytotoxicity against human DU145 cell line by MTS assay. The method in brief:
as §1

In general, IC50 refers to the concentration at which inhibition is half-maximal. Low readings indicate greater potency, high ones weaker potency. `O=C(c1ncc[nH]1)c1cn(Cc2ccc(Cl)cc2)c2ccccc12`: the IC50 in experiment [1] is 10 µM. In other words, the double-digit micromolar range.

In the case of `CC(=O)O[C@H]1C(=O)[C@@]2(C)[C@H]([C@H](OC(=O)c3ccccc3)[C@]3(O)C[C@H](OC(=O)[C@H](O)[C@@H](NC(=O)c4ccccc4)c4ccccc4)C(C)=C1C3(C)C)[C@]1(OC(C)=O)CO[C@@H]1C[C@@H]2O` [PACLITAXEL], the IC50 in experiment [2] stood at 0.005 µM; in experiment [3], 0.005 µM; in experiment [4], 5 µM.

The compound `COC(=O)c1c[nH]c(C(=O)c2cn(Cc3ccc(Cl)cc3)c3ccccc23)n1` came in with an IC50 in experiment [1] of 0.5 µM.

The compound `O=C(c1cccnc1)c1c[nH]c(C(=O)c2cn(Cc3ccc(Cl)cc3)c3ccccc23)n1` came in with an IC50 in experiment [1] of 0.5 µM.

In the case of `O=C(c1nc2ccc[nH]c-2n1)c1cn(Cc2ccc(Cl)cc2)c2ccccc12`, the IC50 in experiment [1] is 10 µM.

In turn, `CCC(=O)c1c[nH]c(C(=O)c2cn(Cc3ccc(Cl)cc3)c3ccccc23)n1` registered an IC50 in experiment [1] of 0.5 µM. Against the preceding compound, the IC50 is about 20-fold lower.

`O=C(c1nc(CO)c[nH]1)c1cn(Cc2ccc(Cl)cc2)c2ccccc12`: in experiment [1], the IC50 stood at 5 µM.

Compound `O=C(O)c1c[nH]c(C(=O)c2cn(Cc3ccc(Cl)cc3)c3ccccc23)n1` showed an IC50 in experiment [1] of 10 µM.

On to `Cn1c(C(=O)c2cn(Cc3ccc(Cl)cc3)c3ccccc23)nc2cnccc21`, for which half-maximal inhibition in experiment [1] (IC50) required 10 µM. This counts as double-digit micromolar.

As for `CCNC(=O)c1c[nH]c(C(=O)c2cn(Cc3ccc(Cl)cc3)c3ccccc23)n1`, in experiment [1], 5 µM corresponded to half-maximal inhibition (IC50). Compared with the last compound, the IC50 is about 2-fold lower.

`O=C(c1nc(-c2ccccn2)c[nH]1)c1cn(Cc2ccc(Cl)cc2)c2ccccc12`: in experiment [1], the IC50 was 0.5 µM.

Compound `O=C(c1nc(C(O)c2cccnc2)c[nH]1)c1cn(Cc2ccc(Cl)cc2)c2ccccc12` (stereo unspecified) had an IC50 in experiment [1] of 10 µM. This IC50 is about 20-fold higher than that of the compound before.

Turning to `O=C(c1nc2cc[nH]cc-2n1)c1cn(Cc2ccc(Cl)cc2)c2ccccc12`, the IC50 in experiment [1] turned out to be 0.05 µM; in experiment [2], 0.05 µM; in experiment [5], 0.05 µM; in experiment [6], 0.05 µM; in experiment [7], 0.05 µM; in experiment [3] it was 0.01 µM. The compound further displayed an IC50 in experiment [4] of 0.05 µM.
